Assay results reported in ChEMBL document CHEMBL1143839, “Antiplasmodial activity of lauryl-lysine oligomers” (Antimicrob Agents Chemother, 2007).

What was measured:
[1] = Ratio of LC50 for erythrocytes to IC50 for Plasmodium falciparum W2; assay type: functional
Plasmodium falciparum = assay: Antiplasmodial activity against Plasmodium falciparum W2 as reduced [3H]hypoxanthine uptake after 18 hrs
MDCK = assay: Cytotoxicity against dog MDCK cells after 3.5 hrs by Alamar blue assay; assay type: cell-based; conditions: Canis lupus familiaris
Method in brief: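 Cells grown to confluence (~3 days) with different compound concentrations in parallel cultures. Viability then read by Alamar blue fluorescence 3.5 h after dye addition. Cycloheximide 10 µM added at start as positive control. IC50 taken as concentration reducing viability by 50%. At least two independent experiments in duplicate.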

[2] = Toxicity against human erythrocytes assessed as hemolysis at 100 uM after 1 hr; assay type: cell-based, Erythrocyte; conditions: read-out: Activity
Method in brief: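 Heparinized fresh human blood washed three times in PBS (200 × g, 2 min), mixed with compound in PBS to 4% hematocrit. Incubated 1 h at 37°C with stirring, then centrifuged. Supernatant absorbance read at 460 nm. PBS alone gave baseline and 0.4% Triton X-100 gave 100% lysis. At least two independent experiments.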

[3] = Ratio of IC50 for dog MDCK cells to IC50 for Plasmodium falciparum W2; assay type: functional

In the case of NCCCCC(N)C(=O)NCCCCCCCCCCCC(=O)NC(CCCCN)C(=O)O (stereo not given), the “Ratio LC50/IC50” value [1] is reported as greater than 700, the IC50 (Plasmodium falciparum) is reported as 68.2 µM and the IC50 (MDCK) is reported as greater than 800 µM. For the same compound, the hemolysis at 1 h, 100 µM [2] was less than 0.1% and the “Ratio IC50” value [3] was greater than 12.
For CCCCCCCCCCCC(=O)NC(CCCCN)C(=O)NCCCCCCCCCCCC(=O)NC(CCCCN)C(=O)O (stereo not given), the “Ratio LC50/IC50” value [1] was 288, the IC50 (Plasmodium falciparum) was 3.54 µM and the IC50 (MDCK) was greater than 100 µM. For the same compound, the hemolysis at 1 h, 100 µM [2] was 4.9% and the “Ratio IC50” value [3] was greater than 28.
With NCCCCCCCCCCCC(=O)NC(CCCCN)C(=O)NCCCCCCCCCCCC(=O)NC(CCCCN)C(=O)O (stereo not given) the “Ratio LC50/IC50” value [1] was 7714, the IC50 (Plasmodium falciparum) was 4.63 µM and the IC50 (MDCK) was greater than 150 µM. The hemolysis at 1 h, 100 µM [2] was 0.14% and the “Ratio IC50” value [3] was greater than 32.
With CCCCCCCCCCCC(=O)NC(CCCCN)C(=O)NCCCCCCCCCCCC(=O)NC(CCCCN)C(=O)NCCCCCCCCCCCC(=O)NC(CCCCN)C(=O)O (stereo not given) the “Ratio LC50/IC50” value [1] was 442, the IC50 (Plasmodium falciparum) was 0.85 µM and the IC50 (MDCK) was 75 µM. For the same compound, the hemolysis at 1 h, 100 µM [2] was 13.3% and the “Ratio IC50” value [3] was 88.
In the case of NCCCCC(N)C(=O)NCCCCCCCCCCCC(=O)NC(CCCCN)C(=O)NCCCCCCCCCCCC(=O)NC(CCCCN)C(=O)O (stereo not given), the “Ratio LC50/IC50” value [1] is reported as greater than 6300, the IC50 (Plasmodium falciparum) is reported as 7.85 µM and the IC50 (MDCK) is reported as greater than 400 µM. For the same compound, the hemolysis at 1 h, 100 µM [2] was less than 0.1% and the “Ratio IC50” value [3] was greater than 51.
In the case of NCCCCCCCCCCCC(=O)NC(CCCCN)C(=O)NCCCCCCCCCCCC(=O)NC(CCCCN)C(=O)NCCCCCCCCCCCC(=O)NC(CCCCN)C(=O)O (stereo not given), the “Ratio LC50/IC50” value [1] is reported as 10734, the IC50 (Plasmodium falciparum) is reported as 0.14 µM and the IC50 (MDCK) is reported as 91 µM. The hemolysis at 1 h, 100 µM [2] was 3.4% and the “Ratio IC50” value [3] was 650.
In the case of NCCCCC(N)C(=O)NCCCCCCCCCCCC(=O)NC(CCCCN)C(=O)NCCCCCCCCCCCC(=O)NC(CCCCN)C(=O)NCCCCCCCCCCCC(=O)NC(CCCCN)C(=O)O (stereo not given), the “Ratio LC50/IC50” value [1] is reported as 1263, the IC50 (Plasmodium falciparum) is reported as 1.72 µM and the IC50 (MDCK) is reported as greater than 270 µM. The hemolysis at 1 h, 100 µM [2] was 2.3% and the “Ratio IC50” value [3] was greater than 157.
With CCCCCCCCCCCC(=O)NC(CCCCN)C(=O)NCCCCCCCCCCCC(=O)NC(CCCCN)C(=O)NCCCCCCCCCCCC(=O)NC(CCCCN)C(=O)NCCCCCCCCCCCC(=O)NC(CCCCN)C(=O)O (stereo not given) the “Ratio LC50/IC50” value [1] was 2317, the IC50 (Plasmodium falciparum) was 0.08 µM and the IC50 (MDCK) was 37 µM. For the same compound, the hemolysis at 1 h, 100 µM [2] was 26.1% and the “Ratio IC50” value [3] was 1052.
With NCCCCCCCCCCCC(=O)NC(CCCCN)C(=O)NCCCCCCCCCCCC(=O)NC(CCCCN)C(=O)NCCCCCCCCCCCC(=O)NC(CCCCN)C(=O)NCCCCCCCCCCCC(=O)NC(CCCCN)C(=O)O (stereo not given) the “Ratio LC50/IC50” value [1] was 126, the IC50 (Plasmodium falciparum) was 1.59 µM and the IC50 (MDCK) was greater than 75 µM. The hemolysis at 1 h, 100 µM [2] was 24.6% and the “Ratio IC50” value [3] was greater than 47.
